# A selection: hits, their analogues and other compounds. The true share with any hit is near 2.3%.
# Scp1 inh: blocks human Scp-1 phosphatase activity. Q9GZU7. inhibition, % at 20 µM. 340,000 tested, 0.88% active. Recombinant Scp1, phosphopeptide, malachite green phosphate absorbance;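 active means inhibition above about 50% at 20 µM, limit read from the data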
# Target sequence (Q9GZU7 76-261 limits assumed): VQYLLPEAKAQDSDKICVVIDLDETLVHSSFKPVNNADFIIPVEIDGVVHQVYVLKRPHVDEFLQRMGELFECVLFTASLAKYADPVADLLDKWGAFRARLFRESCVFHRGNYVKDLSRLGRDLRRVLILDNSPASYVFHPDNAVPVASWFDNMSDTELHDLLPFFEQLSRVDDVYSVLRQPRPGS
#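 Test system: SCP-1 catalytic domain; Buffer or medium: Acidic Tris acetate buffer with magnesium and detergent; Also added: Phosphorylated 17-residue peptide substrate; Compound: single 20 µM dose, 1% DMSO; Schedule: enzyme reaction 45 min at room temperature, colour 5 min, stabilisation 30 min; Signal: Phosphate-binding colour reagent, absorbance read at 630 nm.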
# DNMT1 inh: blocks human DNA methyltransferase DNMT1; AID 588458; DNMT1 molecular beacon, Hinp1I cleavage, fluorescence; inhibition (reported as % activation of signal), % at 10 µM; 360,000 tested, 0.83% active; in the data active means inhibition above about 50%
# STEP block: blocks human striatal-enriched tyrosine phosphatase. P54829. recombinant STEP, OMFP fluorogenic substrate, fluorescence. inhibition, % at 20 µM. 360,000 tested, 0.25% active. AID 588621;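 active means inhibition at 20 µM, scaled per plate between control wells, above about 37%, limit read from the data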
#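 Assay system: isolated STEP enzyme / Timing: 20 min at room temperature, dark / Doses: 20 µM, 1% DMSO / Technique: fluorescence intensity, excitation 480 nm, emission 540 nm / Reagent: fluorogenic phosphatase substrate OMFP at 25 µM final / Measure: percent inhibition scaled to no-enzyme and uninhibited-enzyme controls, plate-pattern corrected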
# LMPTP block: blocks human LMPTP phosphatase; P24666; recombinant LMPTP-A, OMFP fluorogenic substrate, fluorescence intensity; inhibition, % at 20 µM; 360,000 tested, 0.22% active; AID 651560;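 active means compounds that cut the enzyme signal by at least half of the control window in the single-dose screen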
# Target sequence (P24666 whole entry, looked up): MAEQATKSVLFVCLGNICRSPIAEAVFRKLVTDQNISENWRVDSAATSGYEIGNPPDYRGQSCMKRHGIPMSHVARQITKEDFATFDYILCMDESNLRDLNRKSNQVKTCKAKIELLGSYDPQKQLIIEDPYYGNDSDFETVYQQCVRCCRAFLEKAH
#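 Test system: LMPTP-A, protein tyrosine phosphatase of low molecular weight; Input: 0.625 nM enzyme; Incubation: 50 min dark incubation at room temperature; Signal: endpoint fluorescence intensity from OMFP dephosphorylation; Read-out basis: % inhibition versus control wells.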
# NadD inh: blocks S. aureus nicotinate mononucleotide adenylyltransferase; purified NadD enzyme, colorimetric absorbance read-out; inhibition, % at 20 µM; 360,000 tested, 0.78% active; in the data active means inhibition above about 26%
# SUMO1-SIM PPI: modulators of human SUMO1-mediated protein-protein interactions | SUMO1 binding to a labelled peptide, TR-FRET, 1 h | inhibition, % at 20 µM | P63165 | 360,000 tested, 0.33% active | AID 602429; in the data active means inhibition above about 37%
# Target sequence (P63165 whole entry, looked up): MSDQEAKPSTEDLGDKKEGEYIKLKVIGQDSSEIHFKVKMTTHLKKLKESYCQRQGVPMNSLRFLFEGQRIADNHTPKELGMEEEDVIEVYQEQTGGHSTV
# DNMT1 interf DR: shows spectral interference in the DNMT1 beacon assay; IC50, µM; molecular beacon fluorescence, spectral interference counter-screen; 200 tested, under 10 active; AID 602382; shares compounds with DNMT1 inh; call rule not given here
# DNMT1 inh conf: confirmation of human DNMT1 inhibitors; shares compounds with DNMT1 inh; DNMT1 molecular beacon HinP1I cleavage, fluorescence; inhibition, % at 10 µM; 2,300 tested, 8% active; AID 602385;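 active means average inhibition of at least 30% in the single-concentration confirmation test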
# Beacon interf: counter-screen for DNMT1 inhibitors: spectral interference; AID 602387; DNMT1 molecular beacon spectral interference counterscreen, fluorescence 485/520; activation (fluorescence interference), % at 10 µM; 2,300 tested, 1% active; shares compounds with DNMT1 inh;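 active means activation of at least 30% at 10 µM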;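 further: DNMT1 catalytic domain with a HinP1I cleavage step and a FAM/dabcyl DNA beacon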
# Numbers stand for hits; - = inactive; . = no result shown.
SMILES,Scp1 inh,DNMT1 inh,STEP block,LMPTP block,NadD inh,SUMO1-SIM PPI,DNMT1 inh conf,Beacon interf,others
Cc1oc2c(c1C(=O)O)C(=O)c1ccccc1C2=O,-,-,-,-,-,-,.,.,
O=C(/C=C/c1ccc(Br)o1)NCc1ccccc1,-,74.4,-,-,-,-,-,-,
Cn1cc(/C=C(\C#N)C(=O)Nc2cccc([N+](=O)[O-])c2)c2ccccc21,-,60.7,-,-,-,-,-,-,
O=C(CN1C(=O)S/C(=C\c2ccc(-c3cc(C(=O)O)ccc3Cl)o2)C1=O)Nc1ccc2c(c1)OCO2,.,96.5,90.5,74.1,53.4,113.9,-,-,DNMT1 interf DR=-
COc1ccccc1C1=CC(=O)CC(C)(C)C1=O,-,-,-,-,-,-,.,.,
Cc1ccc(Cl)cc1NC(=O)COC(=O)C1CCCC1,-,55,-,-,-,-,-,-,
Oc1cccc2cc3cccc(O)c3c(O)c12,-,87,-,-,70,-,77,-,DNMT1 interf DR=-
CNC(=O)CSc1nnc(NC(=O)C2CC(=O)N(c3ccccc3OC)C2)s1 (configuration not stated),-,-,-,-,-,-,.,.,
O=C(NCCc1ccc(F)cc1)C1CCC(=O)N(CC2CCCCC2)C1 (configuration not stated),.,-,-,-,-,-,.,.,
Cc1c(NS(=O)(=O)c2cc(C(=O)OCC(=O)c3ccccc3F)ccc2Cl)c(=O)n(-c2ccccc2)n1C,.,63,-,-,-,-,-,-,
O=C(CCc1nc2ccccc2c(=O)[nH]1)Nc1nnc(SCc2ccc(Cl)cc2)s1,-,68,-,-,-,-,-,-,
COC(=O)[C@H](Cc1ccccc1)N1C/C=C\COc2c(Cl)cc(Cl)cc2S1(=O)=O,-,81.6,-,-,-,-,-,-,
COc1ccc(S(=O)(=O)NCCN2CCOCC2)c2ccccc12,-,-,-,-,-,-,.,.,
CCN(CC)C(=O)c1cccc(-c2csc(C(NC(C)=O)c3cccc(OC)c3)n2)c1 (configuration not stated),.,-,-,-,-,-,.,.,
Cc1ccc(/C=N/Nc2ccnc3cc(Cl)ccc23)c(C)c1,-,62,-,-,-,-,-,-,
COc1ccc(C(=O)OCC(=O)N2CCc3ccccc3C2)cc1OC,-,-,-,-,-,-,.,.,
COc1ccc2[nH]c3nc(SCC(=O)NNC(=O)c4ccc(OC)c(OC)c4)nnc3c2c1,-,-,-,-,-,-,.,.,
O=C(N/N=C/c1cn(Cc2cccc(F)c2)c2ccccc12)c1cc(O)cc(O)c1,76.8,93.1,98.1,-,-,52.7,120.8,-,DNMT1 interf DR=-
Cc1ccc2oc(-c3ccc(C)c(NC(=S)NC(=O)c4cccs4)c3)nc2c1,-,51.1,-,-,-,-,-,-,
O=C(N/N=C/c1cc(Br)ccc1O)c1ccncc1,-,-,-,-,-,-,.,.,
O=c1c2cc([N+](=O)[O-])ccc2sn1-c1ccccc1,.,-,-,-,-,-,.,.,
COc1ccc(C(=O)N/C(=C\c2ccc(Cl)cc2)C(=O)NCc2ccncc2)cc1,.,79,-,-,-,-,-,-,
COc1ccc(-n2nc(C(=O)NCC(=O)Nc3cccc(Cl)c3)c3ccccc3c2=O)cc1OC,-,60,-,-,-,-,-,-,
CC(=O)Oc1cc2c(c3ccccc13)CCC2=O,-,-,-,-,-,-,.,.,
O=C(c1ccc2[nH]c3c(c2c1)CCCC3)N1CCN(c2ccc(F)cc2)CC1,-,59,-,-,-,-,-,-,
SMILES,Scp1 inh,DNMT1 inh,STEP block,LMPTP block,NadD inh,SUMO1-SIM PPI,DNMT1 inh conf,Beacon interf,others
Brc1ccc(C2=Nn3c(nnc3-c3cccnc3)SC2)s1,-,62,-,-,-,-,-,-,
CCOC(=O)c1ccc(-c2ccc(/C=N/NC(=O)CN(c3cccc(C)c3)S(C)(=O)=O)o2)cc1,-,57,-,-,-,-,-,-,
Cc1cc(NC(=O)Cc2cccs2)no1,83.6,111.2,-,55.0,-,-,-,-,
c1ccc(-c2nccc(-c3ccc(-n4cnc5ccccc54)cc3)n2)cc1,-,82.0,-,-,-,-,-,-,
O=C(/C=C/c1ccco1)Nc1cccc(C(=O)Nc2ccccc2C(=O)O)c1,58.1,85.5,-,-,-,52.9,-,-,
Cc1noc(C)c1-c1ccc(C(=O)Nc2ccccc2)c2occc12,.,-,-,-,-,-,.,.,
Cc1ccc(C)c(NC(=O)CSc2nc(C)cc(C)c2C#N)c1,-,-,-,-,-,-,.,.,
O=C(NC1CC2CCCC(C1)N2C(=O)Nc1ccc(F)cc1)c1ccccc1 (configuration not stated),-,-,-,-,-,-,.,.,
O=C(COC(=O)c1ccc(Br)o1)Nc1ncc([N+](=O)[O-])s1,-,71,-,-,-,-,-,-,
COc1ccc(N2CCN(C(=O)c3ccc4c(c3)CC(c3ccccc3)OC4=O)CC2)cc1 (configuration not stated),-,-,-,-,-,-,.,.,
CCCC(=O)O[C@]1(C(=O)COC(C)=O)CC[C@H]2[C@@H]3C[C@H](F)C4=CC(=O)C=C[C@]4(C)[C@@]3(F)[C@@H](O)C[C@@]21C,-,-,-,-,-,-,.,.,
CC(=O)c1cccc(CN2CCCC(CCC(=O)NCc3ccc(F)c(F)c3)C2)c1 (configuration not stated),-,-,-,-,-,-,.,.,
Cc1ccc(C)c(Nc2nc3ccc(C)cc3n3cnnc23)c1,-,-,-,-,-,-,.,.,
CCN1CCc2nc(NC(=O)C(c3ccccc3)c3ccccc3)sc2C1,-,63,-,-,-,-,-,-,
COCCOC(=O)c1[nH]c2c(c1C)C(=O)CC(c1ccco1)C2 (configuration not stated),82.7,73.5,-,-,-,-,-,-,
FC(F)(F)c1ccccc1Cc1c(-c2cccc(Cl)c2)nc2ccc(Cl)cn12,.,-,-,-,-,-,.,.,
COc1ccc(C2C(C(=O)c3ccccc3)=C(C)Nc3nc4ccccc4n32)cc1OC (configuration not stated),-,58.9,-,-,-,-,-,-,
CCOC(Cn1c(SCc2cc(C(C)=O)ccc2OC)nc2ccccc2c1=O)OCC,-,-,-,-,-,-,.,.,

# Screening results from PubChem BioAssay.
